What was measured:
CAL-27 [1] = test: Potentiation of 2 uM cisplatin-induced cytotoxicity against human CAL27 cells assessed as decrease in cell viability by measuring combination index at 800 uM preincubated for 48 hrs followed by cisplatin treatment measured after 72 hrs by MTT assay; type: functional; conditions: in the assay text read “at 800 nM” for “at 800 uM”
Method in brief: (§1)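 HDAC inhibitor was added 48 h before cisplatin, then cells were exposed to cisplatin for 72 h and viability was read by MTT assay. Combination index was computed by the Chou–Talalay method: CI > 1 is antagonism, CI = 1 additive, CI < 0.9 synergism. Points with fraction affected below 0.20 were flagged.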

Histone deacetylase 1 = Histone deacetylase 1 (Homo sapiens, UniProt Q13547); test: Inhibition of recombinant full length human C-terminal FLAG/His-tagged HDAC1 expressed in baculovirus infected sf9 cells using Z-(Ac)Lys-AMC as substrate measured after 90 mins by fluorescence assay
Chain of Histone deacetylase 1 (Q13547 whole entry): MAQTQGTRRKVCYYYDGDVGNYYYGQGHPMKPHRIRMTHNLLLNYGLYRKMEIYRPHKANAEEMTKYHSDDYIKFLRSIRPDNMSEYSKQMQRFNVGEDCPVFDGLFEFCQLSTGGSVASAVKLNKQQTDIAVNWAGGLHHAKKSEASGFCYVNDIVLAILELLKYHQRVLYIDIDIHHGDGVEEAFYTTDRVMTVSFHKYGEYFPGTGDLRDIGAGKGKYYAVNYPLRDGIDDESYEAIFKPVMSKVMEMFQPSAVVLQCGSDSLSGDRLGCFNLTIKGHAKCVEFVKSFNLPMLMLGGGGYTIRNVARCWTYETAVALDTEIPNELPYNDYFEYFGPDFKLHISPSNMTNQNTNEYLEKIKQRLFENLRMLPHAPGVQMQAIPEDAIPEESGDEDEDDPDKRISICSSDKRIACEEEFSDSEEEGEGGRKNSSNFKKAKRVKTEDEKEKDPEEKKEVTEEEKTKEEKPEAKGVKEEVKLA

[2] = Inhibition of HDAC in human A2780CisR cells using Boc-Lys(epsilon-Ac)-AMC as substrate preincubated for 18 hrs followed by substrate addition measured after 3 hrs by fluorescence assay; type: cell-based
CAL-27 [3] = test: Potentiation of 0.316 uM cisplatin-induced cytotoxicity against human CAL27 cells assessed as decrease in cell viability by measuring combination index at 600 uM preincubated for 48 hrs followed by cisplatin treatment measured after 72 hrs by MTT assay; type: functional; conditions: in the assay text read “at 600 nM” for “at 600 uM”
Method in brief: (§2)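 Cal27 and cisplatin-resistant Cal27CisR cells were preincubated with the HDAC inhibitor for 48 h, then given cisplatin in combination. Viability was read by MTT after 72 h. The combination index was computed by the Chou–Talalay method: CI > 1 is antagonism, CI = 1 is additive, and CI < 0.9 is synergism. Points with fraction affected below 0.20 were flagged.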

[4] = molecular target: T1, Histone deacetylase 1/6 (Homo sapiens) (UniProt Q13547+Q9UBN7); test: Inhibition of HDAC1/HDAC6 in human Cal27CisR cells assessed as potentiation of 3.16 uM cisplatin-induced cytotoxicity by measuring combination index at 700 nM preincubated for 48 hrs followed by cisplatin treatment measured after 72 hrs by MTT assay
T1 sequence (Q13547 whole entry, looked up): as the sequence (Q13547 whole entry) above
T1 sequence (Q9UBN7 whole entry, looked up): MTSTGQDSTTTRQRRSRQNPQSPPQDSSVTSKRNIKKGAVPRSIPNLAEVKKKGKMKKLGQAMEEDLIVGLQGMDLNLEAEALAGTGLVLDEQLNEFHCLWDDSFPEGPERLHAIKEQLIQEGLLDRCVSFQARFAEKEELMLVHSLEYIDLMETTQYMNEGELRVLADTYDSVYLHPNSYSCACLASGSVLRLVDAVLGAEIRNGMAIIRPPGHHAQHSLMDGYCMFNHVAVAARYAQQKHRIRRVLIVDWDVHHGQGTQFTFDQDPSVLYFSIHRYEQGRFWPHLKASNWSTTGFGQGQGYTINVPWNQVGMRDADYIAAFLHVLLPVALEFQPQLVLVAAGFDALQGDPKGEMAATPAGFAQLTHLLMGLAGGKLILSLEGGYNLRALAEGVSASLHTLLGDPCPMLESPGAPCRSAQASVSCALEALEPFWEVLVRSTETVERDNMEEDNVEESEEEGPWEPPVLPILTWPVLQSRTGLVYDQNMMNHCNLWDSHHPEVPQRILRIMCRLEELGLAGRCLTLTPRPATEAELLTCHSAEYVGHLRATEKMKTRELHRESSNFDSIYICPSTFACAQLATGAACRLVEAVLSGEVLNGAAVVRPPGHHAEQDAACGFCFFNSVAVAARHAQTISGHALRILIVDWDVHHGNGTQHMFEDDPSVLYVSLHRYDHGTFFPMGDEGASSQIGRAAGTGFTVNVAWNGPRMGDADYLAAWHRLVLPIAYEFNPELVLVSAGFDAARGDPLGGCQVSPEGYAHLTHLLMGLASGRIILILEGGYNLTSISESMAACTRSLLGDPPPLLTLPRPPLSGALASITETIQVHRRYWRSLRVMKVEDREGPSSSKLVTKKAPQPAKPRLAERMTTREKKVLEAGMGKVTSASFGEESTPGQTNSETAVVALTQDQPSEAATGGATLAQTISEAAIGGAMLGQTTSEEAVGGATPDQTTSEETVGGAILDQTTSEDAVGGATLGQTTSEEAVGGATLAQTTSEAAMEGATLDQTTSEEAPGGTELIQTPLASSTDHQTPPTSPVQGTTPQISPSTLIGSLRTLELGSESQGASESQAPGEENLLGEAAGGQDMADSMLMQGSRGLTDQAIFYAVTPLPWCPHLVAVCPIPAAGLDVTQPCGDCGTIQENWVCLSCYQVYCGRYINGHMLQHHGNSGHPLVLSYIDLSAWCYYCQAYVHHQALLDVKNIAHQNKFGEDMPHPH

CAL-27 [5] = test: Potentiation of 2 uM cisplatin-induced cytotoxicity against human CAL27 cells assessed as decrease in cell viability by measuring combination index at 700 uM preincubated for 48 hrs followed by cisplatin treatment measured after 72 hrs by MTT assay; type: functional; conditions: in the assay text read “at 700 nM” for “at 700 uM”; method in brief: as §1
[6] = Inhibition of HDAC in human Cal27CisR cells using Boc-Lys(epsilon-Ac)-AMC as substrate preincubated for 18 hrs followed by substrate addition measured after 3 hrs by fluorescence assay; type: cell-based
ONS-76 = test: Antiproliferative activity against human ONS76 cells after 72 hrs by Celltiter-Glo assay; type: functional, cell-based; conditions: ONS-76, 72 h
CAL-27 [7] = test: Potentiation of 1 uM cisplatin-induced cytotoxicity against human CAL27 cells assessed as decrease in cell viability by measuring combination index at 800 uM preincubated for 48 hrs followed by cisplatin treatment measured after 72 hrs by MTT assay; type: functional; method in brief: as §1
Homo sapiens [8] = organism: Homo sapiens; test: Selectivity index, ratio of IC50 for recombinant full length human C-terminal FLAG/His-tagged HDAC1 expressed in baculovirus infected sf9 cells to IC50 for full length human recombinant N-terminal GST-tagged HDAC6 expressed in baculovirus infected sf9 cells
Method in brief: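 Ratio of isolated-enzyme IC50 values. HDAC1, HDAC6 and HDAC8 IC50s were each the mean ± SD of three independent experiments.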

CAL-27 [9] = test: Potentiation of 1 uM cisplatin-induced cytotoxicity against human CAL27 cells assessed as decrease in cell viability by measuring combination index at 700 uM preincubated for 48 hrs followed by cisplatin treatment measured after 72 hrs by MTT assay; type: functional; method in brief: as §1
Homo sapiens [10] = organism: Homo sapiens; test: Selectivity ratio of IC50 for recombinant human N-terminal GST-tagged/C-terminal His-tagged HDAC4 to IC50 for full length human recombinant N-terminal GST-tagged HDAC6 expressed in baculovirus infected sf9 cells
Method in brief: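 Ratio of isolated-enzyme IC50 values. The HDAC4 IC50 was determined in duplicate by an external contract service. The HDAC6 IC50 was the mean ± SD of three independent experiments.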

[11] = Inhibition of HDAC in human A2780 cells using Boc-Lys(epsilon-Ac)-AMC as substrate preincubated for 18 hrs followed by substrate addition measured after 3 hrs by fluorescence assay; type: cell-based
CAL-27 [12] = test: Potentiation of 0.5 uM cisplatin-induced cytotoxicity against human CAL27 cells assessed as decrease in cell viability by measuring combination index at 800 uM preincubated for 48 hrs followed by cisplatin treatment measured after 72 hrs by MTT assay; type: functional; method in brief: as §2
[13] = Inhibition of HDAC in human CAL27 cells using Boc-Lys(epsilon-Ac)-AMC as substrate preincubated for 18 hrs followed by substrate addition measured after 3 hrs by fluorescence assay; type: cell-based; conditions: CAL-27
CAL-27 [14] = test: Potentiation of 0.316 uM cisplatin-induced cytotoxicity against human CAL27 cells assessed as decrease in cell viability by measuring combination index at 800 uM preincubated for 48 hrs followed by cisplatin treatment measured after 72 hrs by MTT assay; type: functional; conditions: in the assay text read “at 800 nM” for “at 800 uM”; method in brief: as §2
[15] = molecular target: T1, Histone deacetylase 1/6 (Homo sapiens); test: Inhibition of HDAC1/HDAC6 in human Cal27CisR cells assessed as potentiation of 3.16 uM cisplatin-induced cytotoxicity by measuring combination index at 500 nM preincubated for 48 hrs followed by cisplatin treatment measured after 72 hrs by MTT assay
[16] = molecular target: T1, Histone deacetylase 1/6 (Homo sapiens); test: Inhibition of HDAC1/HDAC6 in human Cal27CisR cells assessed as potentiation of 5 uM cisplatin-induced cytotoxicity by measuring combination index at 700 uM preincubated for 48 hrs followed by cisplatin treatment measured after 72 hrs by MTT assay; type: cell-based; method in brief: as §2
CAL-27 [17] = test: Potentiation of 0.5 uM cisplatin-induced cytotoxicity against human CAL27 cells assessed as decrease in cell viability measuring combination index at 500 uM preincubated for 48 hrs followed by cisplatin treatment measured after 72 hrs by MTT assay; type: functional; conditions: in the assay text read “at 500 nM” for “at 500 uM”; method in brief: as §2
[18] = molecular target: T1, Histone deacetylase 1/6 (Homo sapiens); test: Inhibition of HDAC1/HDAC6 in human Cal27CisR cells assessed as potentiation of 1 uM cisplatin-induced cytotoxicity by measuring combination index at 800 uM preincubated for 48 hrs followed by cisplatin treatment measured after 72 hrs by MTT assay; type: cell-based
Method in brief: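 Cal27CisR cells preincubated 48 h with the HDAC inhibitor, then exposed to cisplatin for 72 h. Viability read by MTT. Combination index calculated by the Chou–Talalay method: CI > 1 antagonism, CI = 1 additive, CI < 0.9 synergism. Points with fraction affected below 0.20 are flagged. Values are the mean of three experiments.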

[19] = molecular target: T1, Histone deacetylase 1/6 (Homo sapiens); test: Inhibition of HDAC1/HDAC6 in human Cal27CisR cells assessed as potentiation of 5 uM cisplatin-induced cytotoxicity by measuring combination index at 600 uM preincubated for 48 hrs followed by cisplatin treatment measured after 72 hrs by MTT assay; type: cell-based; method in brief: as §2

SMILES | CI (CAL-27 [1]) | IC50 (Histone deacetylase 1) [nM] | IC50 [2] [nM] | CI (CAL-27 [3]) | CI [4] | CI (CAL-27 [5]) | IC50 [6] [nM] | IC50 (ONS-76) [nM] | CI (CAL-27 [7]) | Ratio IC50 (Homo sapiens [8]) | CI (CAL-27 [9]) | Ratio IC50 (Homo sapiens [10]) | IC50 [11] [nM] | CI (CAL-27 [12]) | IC50 [13] [nM] | CI (CAL-27 [14]) | CI [15] | CI [16] | CI (CAL-27 [17]) | CI [18] | also measured
COc1cc(NC(=O)NOCCCCCC(=O)NO)c2ncccc2c1 | 0.43 | 51.9 | 500 | 0.79 | 0.56 | 0.43 | 700 | 2670 | 0.56 | < 15 | 0.63 | > 3500 | 1000 | 0.93 | 900 | <0.2 | < 0.2 | 0.41 | 0.87 | 0.81 | CI [19]: 0.6
COc1cc(NC(=O)NOCCCCCC(=O)NO)c2nc(OC)cc(C)c2c1 | 0.66 | 43.2 | 500 | 0.71 | 0.28 | 0.6 | 500 | 650 | 0.69 | 15 | 0.61 | > 3500 | 1700 | 0.79 | 500 | 0.84 | 0.26 | 0.23 | 0.66 | 0.65 | CI [19]: 0.2
COc1cc(NC(=O)NOCCCCCC(=O)NO)c2nccc(C)c2c1 | 0.38 | 77.3 | 400 | 0.93 | 0.28 | 0.36 | 500 | 590 | 0.41 | < 15 | 0.43 | > 3500 | 900 | 0.51 | 600 | 0.56 | 0.71 | 0.21 | 0.49 | 1.09 | CI [19]: 0.25
